pIC50: −log10 of the molar value.
Key:
[1] = biological target: 72 kDa type IV collagenase (Homo sapiens, UniProt P08253); assay: Inhibition of human MMP2 by fluorometric assay
Interstitial collagenase = biological target: T1, Interstitial collagenase (Homo sapiens, UniProt P03956); assay: Inhibition of human MMP1 by fluorometric assay
T1 sequence (P03956 whole entry): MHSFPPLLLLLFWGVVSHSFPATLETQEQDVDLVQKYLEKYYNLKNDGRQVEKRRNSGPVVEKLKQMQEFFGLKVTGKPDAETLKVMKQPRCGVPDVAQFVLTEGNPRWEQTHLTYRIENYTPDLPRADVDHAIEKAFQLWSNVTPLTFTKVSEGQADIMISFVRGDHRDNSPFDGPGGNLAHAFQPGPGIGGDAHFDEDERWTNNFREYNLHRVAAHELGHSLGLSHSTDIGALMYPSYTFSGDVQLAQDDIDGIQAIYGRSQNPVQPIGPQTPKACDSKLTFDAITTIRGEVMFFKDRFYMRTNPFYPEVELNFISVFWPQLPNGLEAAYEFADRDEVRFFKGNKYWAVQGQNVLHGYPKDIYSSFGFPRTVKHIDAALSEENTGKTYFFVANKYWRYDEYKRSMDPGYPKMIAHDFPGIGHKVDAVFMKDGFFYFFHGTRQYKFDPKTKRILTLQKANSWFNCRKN

[2] = biological target: Matrix metalloproteinase-9 (Homo sapiens, UniProt P14780); assay: Inhibition of human MMP9 by fluorometric assay
[3] = Cytotoxicity against human U87MG cells assessed as dead cells at 5 nM after 24 hrs by trypan blue exclusion assay; format: functional, U-87MG ATCC
Outline: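 U87MG human glioblastoma cells (RPMI, 10% FBS, 2 mM L-glutamine, penicillin/streptomycin, 1% non-essential amino acids, 37 °C, 5% CO2) seeded at 30,000 cells/cm2 in serum-free medium with 5 nM compound, DMSO vehicle ≤1% final, for 24 h. Cells lightly trypsinized, pelleted 800 x g 5 min, stained with 0.4% Trypan Blue in 0.9% NaCl, counted by haemocytometer; mean ± S.E.M., ≥3 experiments in duplicate.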

[4] = Antiinvasive activity against human U87MG cells at 5 nM after 24 hrs by Matrigel basement membrane transwell assay; format: functional, U-87MG ATCC
Outline: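 U87MG cells (maintained in RPMI, 10% FBS, 37 °C, 5% CO2) suspended serum-free, 60,000 per upper transwell (8.0 μm filters coated with Matrigel 0.32 mg/mL), with inhibitor 5 nM, DMSO vehicle ≤1%. Lower chamber RPMI with 10% FBS. Invasion 24 h at 37 °C. Lower-surface cells fixed with p-formaldehyde, crystal violet-stained, counted in 5 fields. Inhibition versus untreated control. Duplicate, ≥3 experiments, mean ± S.E.M.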

[5] = biological target: Matrix metalloproteinase-14 (Homo sapiens, UniProt P50281); assay: Inhibition of human MMP14 by fluorometric assay
Outline: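 Pro-enzymes activated with APMA (2 mM 2 h, MMP-1; 2 mM 1 h, MMP-2/-8; 1 mM 1 h, MMP-9; all 37 °C) or trypsin then soybean trypsin inhibitor (MMP-3). MMP-14 was catalytic domain. Enzyme (MMP-1 2.0, MMP-2 0.5, MMP-3 5.0, MMP-8 1.5, MMP-9 1.3, MMP-14 1.0 nM) with inhibitor at 7 concentrations, 2 h, 25 °C, in Tris pH 7.5, 1% DMSO.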

[6] = biological target: T2, Matrix metalloproteinase-25 (Homo sapiens, UniProt Q9NPA2); assay: Inhibition of human MMP25 by fluorometric assay
T2 sequence (Q9NPA2 whole entry): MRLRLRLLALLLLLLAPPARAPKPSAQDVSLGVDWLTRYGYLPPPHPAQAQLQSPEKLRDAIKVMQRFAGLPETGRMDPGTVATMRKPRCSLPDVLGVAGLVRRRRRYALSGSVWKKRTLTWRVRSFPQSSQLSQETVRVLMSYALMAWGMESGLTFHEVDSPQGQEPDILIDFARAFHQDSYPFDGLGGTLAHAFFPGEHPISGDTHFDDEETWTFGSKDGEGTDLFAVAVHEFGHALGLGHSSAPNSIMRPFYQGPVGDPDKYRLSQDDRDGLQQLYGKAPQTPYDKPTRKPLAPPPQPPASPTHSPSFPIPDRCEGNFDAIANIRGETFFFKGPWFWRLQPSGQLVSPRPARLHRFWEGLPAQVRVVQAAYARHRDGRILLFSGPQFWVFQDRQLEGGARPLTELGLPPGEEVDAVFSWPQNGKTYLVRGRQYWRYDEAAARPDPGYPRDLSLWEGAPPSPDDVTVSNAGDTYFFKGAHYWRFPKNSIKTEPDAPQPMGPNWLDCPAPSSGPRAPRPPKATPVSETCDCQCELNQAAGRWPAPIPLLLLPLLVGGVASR
Outline: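 E. coli-expressed, refolded MMP-25 catalytic domain added to MOCAcPLGLA2pr(Dnp)AR-NH2 plus varying inhibitor in HEPES pH 7.5 with 5 mM CaCl2, 0.01% Brij-35, 5% DMSO, 25 °C. Initial rates from fluorescence (ex 328/em 393 nm), read every 4 s over 10 min.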

Neutrophil collagenase = Neutrophil collagenase (Homo sapiens, UniProt P22894); assay: Inhibition of human MMP8 by fluorometric assay
Stromelysin-1 = Stromelysin-1 (Homo sapiens, UniProt P08254); assay: Inhibition of human MMP3 by fluorometric assay
[7] = (§1) Antiinvasive activity against human U87MG cells after 24 hrs by Matrigel basement membrane transwell assay; format: functional, cell-based; details: u-87mg atcc
Outline: (§2)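 Transwell filters (8.0 μm pores) coated with Matrigel (0.32 mg/mL) overnight at room temperature. U87MG cells in serum-free medium (60,000/400 μL) with inhibitor (1, 5, 25, 125 nM; DMSO ≤1%) in upper chamber; RPMI + 10% FBS below. 37 °C, 24 h.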

U-87MG ATCC = assay: as §1; format: functional, cell-based; outline: as §2

Sequence of 72 kDa type IV collagenase (P08253 whole entry): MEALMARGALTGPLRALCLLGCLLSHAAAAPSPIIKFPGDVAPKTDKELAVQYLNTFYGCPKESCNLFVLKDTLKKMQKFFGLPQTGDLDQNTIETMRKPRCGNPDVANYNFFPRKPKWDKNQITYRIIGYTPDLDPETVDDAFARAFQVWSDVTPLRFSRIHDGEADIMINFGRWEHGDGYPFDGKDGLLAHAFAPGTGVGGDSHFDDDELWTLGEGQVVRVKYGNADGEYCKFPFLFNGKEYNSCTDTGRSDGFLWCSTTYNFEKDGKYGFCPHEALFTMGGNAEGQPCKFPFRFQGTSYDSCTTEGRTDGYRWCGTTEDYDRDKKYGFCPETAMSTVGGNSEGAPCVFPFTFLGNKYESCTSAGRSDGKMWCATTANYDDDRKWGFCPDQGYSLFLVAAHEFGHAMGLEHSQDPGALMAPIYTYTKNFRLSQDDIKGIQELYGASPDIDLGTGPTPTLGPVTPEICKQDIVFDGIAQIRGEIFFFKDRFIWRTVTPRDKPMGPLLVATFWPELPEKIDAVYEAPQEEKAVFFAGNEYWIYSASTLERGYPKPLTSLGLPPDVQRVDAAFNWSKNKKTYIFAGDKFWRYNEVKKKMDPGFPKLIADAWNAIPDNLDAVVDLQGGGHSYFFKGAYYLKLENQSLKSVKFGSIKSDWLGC
Sequence of Matrix metalloproteinase-9 (P14780 whole entry): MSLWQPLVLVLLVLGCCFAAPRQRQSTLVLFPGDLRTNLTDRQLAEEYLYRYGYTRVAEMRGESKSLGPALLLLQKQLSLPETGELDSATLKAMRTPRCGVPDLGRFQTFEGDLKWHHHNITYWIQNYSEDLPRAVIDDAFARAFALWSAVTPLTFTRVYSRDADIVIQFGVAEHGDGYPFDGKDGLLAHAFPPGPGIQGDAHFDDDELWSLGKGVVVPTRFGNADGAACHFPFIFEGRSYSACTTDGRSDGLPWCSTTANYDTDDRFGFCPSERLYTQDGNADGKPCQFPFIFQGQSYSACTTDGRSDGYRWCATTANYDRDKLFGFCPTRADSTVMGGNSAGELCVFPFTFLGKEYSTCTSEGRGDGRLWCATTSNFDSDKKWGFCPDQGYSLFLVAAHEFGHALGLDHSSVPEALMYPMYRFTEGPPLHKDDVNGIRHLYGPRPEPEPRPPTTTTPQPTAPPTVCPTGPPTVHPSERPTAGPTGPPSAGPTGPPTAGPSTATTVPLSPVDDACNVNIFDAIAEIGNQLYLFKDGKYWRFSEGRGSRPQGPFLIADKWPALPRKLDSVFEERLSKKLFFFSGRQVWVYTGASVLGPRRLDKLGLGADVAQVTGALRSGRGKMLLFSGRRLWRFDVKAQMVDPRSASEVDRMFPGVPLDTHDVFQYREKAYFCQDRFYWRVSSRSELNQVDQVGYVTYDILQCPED
Sequence of Stromelysin-1 (P08254 whole entry): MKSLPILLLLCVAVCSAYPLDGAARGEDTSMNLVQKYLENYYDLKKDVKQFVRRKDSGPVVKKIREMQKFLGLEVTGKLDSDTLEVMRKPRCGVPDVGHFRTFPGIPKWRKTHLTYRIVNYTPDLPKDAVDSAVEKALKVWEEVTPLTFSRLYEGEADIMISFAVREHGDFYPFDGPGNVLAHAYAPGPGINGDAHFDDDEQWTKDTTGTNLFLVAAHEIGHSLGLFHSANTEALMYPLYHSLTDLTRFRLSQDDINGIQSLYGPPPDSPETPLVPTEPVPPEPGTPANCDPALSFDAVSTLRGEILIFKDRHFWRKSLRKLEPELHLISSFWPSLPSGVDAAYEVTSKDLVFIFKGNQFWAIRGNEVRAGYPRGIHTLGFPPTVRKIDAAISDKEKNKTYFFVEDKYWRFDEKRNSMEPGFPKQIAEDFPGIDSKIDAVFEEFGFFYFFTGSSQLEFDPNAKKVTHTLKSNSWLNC
Sequence of Neutrophil collagenase (P22894 whole entry): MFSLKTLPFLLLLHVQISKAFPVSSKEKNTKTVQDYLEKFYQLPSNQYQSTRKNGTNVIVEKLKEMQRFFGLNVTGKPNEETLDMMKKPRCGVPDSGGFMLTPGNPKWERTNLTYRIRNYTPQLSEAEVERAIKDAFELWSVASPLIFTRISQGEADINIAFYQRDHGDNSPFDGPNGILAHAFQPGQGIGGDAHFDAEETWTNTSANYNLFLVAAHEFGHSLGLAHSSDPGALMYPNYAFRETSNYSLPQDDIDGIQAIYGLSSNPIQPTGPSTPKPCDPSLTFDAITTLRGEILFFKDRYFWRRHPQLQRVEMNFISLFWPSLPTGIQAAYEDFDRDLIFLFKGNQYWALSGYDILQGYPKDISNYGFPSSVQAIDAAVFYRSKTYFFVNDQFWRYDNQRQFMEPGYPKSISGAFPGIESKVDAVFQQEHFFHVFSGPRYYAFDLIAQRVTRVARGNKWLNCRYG

| Structure (SMILES) | pIC50 [1] | pIC50 (Interstitial collagenase) | pIC50 [2] | Activity [3] | Activity [4] | pIC50 [5] | pIC50 [6] | pIC50 (Neutrophil collagenase) | pIC50 (Stromelysin-1) | pIC50 [7] | Activity (U-87MG ATCC) |
| --- | --- | --- | --- | --- | --- | --- | --- | --- | --- | --- | --- |
| CCCCc1ccc(C#Cc2ccc(S(=O)(=O)N3Cc4ccccc4C[C@@H]3C(=O)NO)s2)cc1 | 8.89 | 5.17 | 8.37 | 13.6% | 35.9% | 6.95 | 8.47 | 7.52 | 7.96 |  |  |
| CCCCc1ccc(C#Cc2ccc(S(=O)(=O)NCC(=O)NO)s2)cc1 | 8.82 | 4.89 | 7.10 | 11.5% | 39.5% | 6.15 | 7.47 | 6.70 | 7.34 |  |  |
| CCCCc1ccc(C#Cc2ccc(S(=O)(=O)N[C@H](Cc3ccc(OCc4ccccc4)cc3)C(=O)NO)s2)cc1 | 8.64 | 5.32 | 7.20 | 12.3% | 42.6% | 5.68 | 7.42 | 6.31 | 6.74 | 7.92 | Dose-dependent effect |
| CCCCc1ccc(C#Cc2ccc(S(=O)(=O)N[C@H](Cc3ccc(C(=O)c4ccccc4)cc3)C(=O)NO)s2)cc1 | 8.40 | 4.43 | 7.30 | 9.38% | 27.5% | 5.18 | 6.47 | 6.36 | 7.08 |  |  |
| CCCCc1ccc(C#Cc2ccc(S(=O)(=O)N[C@H](Cc3csc4ccccc34)C(=O)NO)s2)cc1 | 7.77 | 4.25 | 6.19 | 14.4% | 34% | 4.64 | 6.66 | 5.77 | 6.49 |  |  |
| CCCCc1ccc(C#Cc2ccc(S(=O)(=O)N[C@H](Cc3c[nH]c4ccccc34)C(=O)NO)s2)cc1 |  | 5.64 | 7.11 | 6.8% | 48.4% | 5.77 | 7.12 | 6.55 | 7.03 |  |  |
| CCCCc1ccc(C#Cc2ccc(S(=O)(=O)N3CSC[C@H]3C(=O)NO)s2)cc1 | 8.60 | 4.68 | 7.68 | 17.8% | 16% | 5.80 | 6.77 | 6.30 | 7.42 |  |  |
| COc1ccc(S(=O)(=O)N(Cc2cccnc2)[C@@H](C(=O)NO)C(C)C)cc1.Cl [CGS-27023A] |  |  |  | 10.8% | 28.3% |  | 8.82 |  |  |  |  |

From ChEMBL document CHEMBL1795253, “Synthesis and biological evaluation in U87MG glioma cells of (ethynylthiophene)sulfonamido-based hydroxamates as matrix metalloproteinase inhibitors” (Eur J Med Chem, 2011)
